In ChEMBL document CHEMBL4513216, “Probing the Open Global Health Chemical Diversity Library for Multistage-Active Starting Points for Next-Generation Antimalarials” (ACS Infect Dis, 2020):

Assay: Toxicity liver stage against HepG2, at 10uM
Type: cell-based
Design: test concentration 10 uM, cell line HepG2-A16-CD81EGFP
Details: human, HepG2-A16-CD81EGFP cells; read-out: INHIBITION
Procedure, shortened: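 Uninfected HepG2-A16-CD81EGFP cells, 3 × 10^3 per well, 1536-well, plated on prespotted compound at 10 μM final, parasite-free screening media added to match infected plates; puromycin 10 μM positive, DMSO 0.5% negative; run in parallel with 48 h PbLuc assay at 37 °C, 5% CO2; viability by CellTiter-Glo luminescence, normalized to controls.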

SMILES | cytotoxicity at 10 µM [%]
CN(CCCc1cc(-c2cccc(F)c2)n[nH]1)C(=O)Cn1cncn1 | -129
CS(=O)(=O)N1CCC2(CCCN(Cc3ccccn3)C2)CC1 | -121
CCN(CC)C1(Cc2cc(-c3cccc(O)c3)on2)COC1 | 7.71
CC(c1ccccc1Cl)N(C)Cc1nc2c(cnn2C)c(=O)[nH]1 (stereo unspecified) | -5.19
CCc1nccn1-c1cncc(C2CCN(C(=O)COC)CC2)n1 | -37.3
COc1ccc(CC(=O)N2CCC(c3nncn3C)CC2)cc1F | 2.01
CC(=O)Nc1ccc2nc(CN(C)Cc3noc(C)n3)ccc2c1 | 3.47
COc1cccc(N2CCN(Cc3nccc(OC)c3OC)CC2=O)c1 | 3.63
CCNC(=O)C1CCN(Cc2ccccc2OCC(F)(F)F)CC1 | -3.03
Cc1nc(NCc2ccc(F)cc2)cc(C2CCCN2)n1 (stereo unspecified) | -3.27
CC(Nc1ccc(C#N)cc1F)c1cccc(S(N)(=O)=O)c1 (stereo unspecified) | -3.86
O=C([C@@H]1CCCO1)N1CCn2c(Cn3cccn3)cnc2C1 | -70.1
O=C([C@@H]1COC[C@H]2CN(C3CCOCC3)C[C@H]21)N1CCOCC1 | -4.14
CN1CCCN(C(=O)c2nc3sccn3c2-c2ncc[nH]2)CC1 | -4.34
COCCC(C)NC(=O)Nc1ccc(N2CCOC2=O)c(OC)c1 (stereo unspecified) | 6.48
N#Cc1ccnc(N2CCN(CC(O)c3ccccc3Cl)CC2)c1 (stereo unspecified) | 1.7
Cc1nc(N2CCCC2)nc2c1CCN(C(=O)CC1CCCC1)CC2 | 0.457
CC(C)Cc1noc(CN(C)C[C@]2(O)CCCN3CCCC[C@@H]32)n1 | -2.36
Cc1cc(C)n(CCC(=O)N2CCCC(c3nc(C(C)C)no3)C2)n1 (stereo unspecified) | 8.27
CCCNc1c(NC(=O)NCCOC)c(=O)oc2ccccc12 | -6.23
CNC(=O)[C@@H]1C[C@@H](N)CN1Cc1cc2cc(C)cc(C)c2[nH]c1=O | -5.23
Cc1ccccc1CN1CCN(C(=O)CN2CCOC2=O)CC1 | -8.03
CC(C)=CCCC(C)CN1CCC(n2cc(C(C)(C)O)nn2)CC1 (stereo unspecified) | -2.27

SMILES | cytotoxicity at 10 µM [%]
Cc1cccnc1N1CC2(CCN(Cc3cnn(C)c3)C2)C1 | -5.99
Cc1cc(C)n(CC2CN(Cc3ccc(C(N)=O)cc3)CCO2)n1 (stereo unspecified) | -15.1
CC(SCC(=O)NC(N)=O)c1ccccc1F (stereo unspecified) | 2.96
Cc1cc(C(=O)N2CC[C@]3(C[C@@H](OCc4ccccn4)CO3)C2)c(C)o1 | -78.7
O=C(c1cnccn1)N1C[C@@H](c2ccccc2)[C@@]2(CCNC2=O)C1 | -1.59
Cc1noc(C)c1C(=O)NCC1CCCCN1Cc1ccccc1 (stereo unspecified) | -4.4
O=C(NCc1ccnc(OCC(F)(F)F)c1)NCC1CCOC1 (stereo unspecified) | -3.22
Cc1cccc2nc(C(=O)N3CCC4(CCC(=O)N(C)C4)CC3)c(F)n12 | -0.103
CCOCCS(=O)(=O)N(CC)Cc1ccc(Cl)s1 | -6.15
CCCn1ccnc1CN1CCCC1c1cccc(-n2ccnc2)n1 (stereo unspecified) | -22.2
CC(C)NC(=O)C1(Cc2ccccc2-c2ccccc2)CCCNC1 (stereo unspecified) | 3.05
CCc1nsc(NC2CCCn3nc(COC)nc32)n1 (stereo unspecified) | 14.1
NC(=O)CSc1ccccc1NCc1nc(Cc2ccccc2)no1 | 7.04
CC(C)(C(=O)NCC(=O)N1CCCC1)c1ccccc1F | 2.66
O=C(c1ccncc1F)N1CCc2ncnc(N3CCOCC3)c2CC1 | -75
O=C(NC[C@H]1OC[C@@H](NC2CCC(F)(F)CC2)[C@@H]1O)Nc1ccccc1 | 4.11
COC[C@@]12CCO[C@@H]1CCN(C(=O)COc1ccccc1OC)C2 | -8.89
Cc1nn(Cn2ccc(C(=O)N3CCCC3)n2)c(C)c1Cl | 0.748
CC(C)c1nc(C2CCCN(C(=O)CN3CCN(C)CC3)C2)no1 (stereo unspecified) | 3.8
CCOCC1CN(C(=O)c2ccsc2)Cc2nn(C)cc21 (stereo unspecified) | 3.39
NC(=O)COc1cccc(C(=O)N2CCCC(n3ccnc3)C2)c1 (stereo unspecified) | -9.63
Cc1nn2c(N3CCC(O)CC3)cc(-c3ccccc3)nc2c1C | -6.54
Cc1ccc2[nH]c(CO[C@H]3CN(c4ccc(C#N)cn4)C[C@H]3F)nc2c1 | -1.6

SMILES | cytotoxicity at 10 µM [%]
O=C1C(Nc2ccc3nccnc3n2)CCN1c1ccccc1F (stereo unspecified) | -10
CCOC(=O)CNC(=O)N1CCOC(Cc2ccc(OC)cc2)C1 (stereo unspecified) | -7.99
CCc1nc(CNC(=O)Nc2nc(COC)cs2)cs1 | -0.67
CN(CCc1ccc(F)cc1)Cc1nc2c(cnn2C)c(=O)[nH]1 | -1.69
CCc1ncc(CN[C@@H]2CCCN(C(C)=O)[C@H]2c2ccc(C)s2)cn1 | -26.2
COc1ccc2c(c1)OCC(CNC1CCc3nc(C)nn3C1)=C2 (stereo unspecified) | 1.84
CCc1oc(C(=O)OC)cc1Cn1cccc(C(F)(F)F)c1=O | -2.13
CC(C)C1CN(C(=O)Nc2cnn(CC(F)F)c2)CCS1 (stereo unspecified) | 12.6
COCCn1cnnc1Cn1ccnc1-c1ccsc1 | 8.61
COc1ccc2cc(C(=O)N3CCCCC3CC(N)=O)[nH]c2c1 (stereo unspecified) | -12.3
Cc1ccc(CSc2nc(N)cc(NCCC(=O)N3CCCC3)n2)cc1 | 1.87
O=C(CCc1ccco1)NCC1CCCN1c1cccnn1 (stereo unspecified) | -10.8
Cc1cccc(=O)n1CCCNc1nc(N(C)C)nc2c1CCNCC2 | -10.2
COCCC(=O)N1Cc2nc3c(C)c(-c4cccs4)nn3c(O)c2C1 | -1.19
N#Cc1ccsc1C(=O)N1CCCN(Cc2cscn2)CC1 | 3.48
COc1cc(I)c(Cl)cc1C(=O)N(C)CC(C)(C)O | 11.4
COc1cccc(CN2CC(O)CN(S(C)(=O)=O)CC2=O)c1OC (stereo unspecified) | -0.686
CC1CCN(C(=O)C2CCN(S(C)(=O)=O)CC2)c2ccccc21 (stereo unspecified) | -9.28
CCOCC1C[C@@H]2OCCN(C(=O)c3ccc[nH]3)[C@H]2C1 (stereo partly specified) | -1.86
CCC(CNS(N)(=O)=O)Oc1ccccc1F (stereo unspecified) | 3.01
CC(C)NC(=O)NCC1(COc2cnccn2)C[C@@H](O)[C@@H](O)C1 (stereo partly specified) | -9.85
CN(C)C(Cn1ccnc1-c1nccn1C)c1ccccc1Cl (stereo unspecified) | -0.0184
CCN1CC2(CCN(Cc3nc(CSC)no3)CC2)CC1=O | -1.41

SMILES | cytotoxicity at 10 µM [%]
Cc1nn(C)c(C)c1C1CCCN1c1ncnc2[nH]ccc12 (stereo unspecified) | 3.45
CCn1nc2c(cc1=O)CN(CC1CCCCO1)CC2 (stereo unspecified) | -2.94
CN(Cc1nc2c(cnn2C)c(=O)[nH]1)Cc1ccco1 | -8.11
COc1ncccc1CNC(=O)c1c(C)oc(C)c1C | -14.5
CC(C)Cc1cc(C(=O)NCC(O)CN2CCCCCC2)on1 (stereo unspecified) | -1.53
Cn1cnnc1C1CCN(C(=O)Cc2ccc3c(c2)OCCO3)CC1 | -10.4
O=C(Cn1nc2c(cc1=O)CCCC2)NC(C(=O)O)c1ccccc1 (stereo unspecified) | 5.7
COC(=O)c1ccc(/C=C/c2ncc(C(=O)O)s2)cc1 | -7.11
Cc1cc(NC(=O)CN2CCCCC2Cn2nc(C)nc2C)on1 (stereo unspecified) | -2.19
COCCN1CCCC2(CCN(c3ncnc(C)c3C)C2)C1=O (stereo unspecified) | 33.4
CSCC[C@H](N)c1nnc(SCc2cc(C)ccc2C)o1 | 0.0308
COCCN1CCC2(CC1)CCN(Cc1ccccn1)CC2 | -3.54
Cc1ccc(C(=O)N2CCn3cnc(COCC4CC4)c3C2)cn1 | 4.03
CC(=O)N1CCC(c2ccnc(Nc3cncnc3)n2)C1 (stereo unspecified) | 0.951
CCCn1cnnc1CNC(=O)C1COc2ccc(OC)cc2C1 (stereo unspecified) | -2.06
c1csc(CN2C[C@H]3CCC[C@@]3(COCC3CCOCC3)C2)n1 | -1.99
O=C(Nc1cccc(C(F)(F)F)c1)C1CC(=O)N(Cc2ccccn2)C1 (stereo unspecified) | -0.505
NC(=O)c1ccc(-n2ccnc2-c2cccc(O)c2)cc1N1CCCC1 | 15.8
O=C(NCCc1cc2nc(-c3ccncc3)ccn2n1)C1CC1 | 5.82
O=C(Cc1c[nH]c2ccccc12)N1CCN(C(=O)c2ccoc2)CC1 | -2.15
CN(C)c1ccc(-c2ccnc3c2ccn3C)nn1 | 10.9
O=C(CCc1ccccc1)C1CCCN(C(=O)c2cncc(Cl)c2)C1 (stereo unspecified) | 1.72
Cc1ccc(Cl)cc1N1CCC(CNC(=O)CC(F)(F)F)C1 (stereo unspecified) | -9.7

SMILES | cytotoxicity at 10 µM [%]
COc1ncccc1CNC(=O)N(Cc1ccc(F)cc1F)C1CC1 | 0.139
O=C(CS(=O)(=O)c1ccccn1)NC1CCCc2ccccc21 (stereo unspecified) | -4.04
COc1ccccc1C1Cn2ccnc2CN1Cc1c[nH]nc1C (stereo unspecified) | -3.85
CCNc1cc2c(nn1)CCN(C(=O)c1ccc(C(N)=O)cc1)C2 | -15.6
CCC(c1ccccc1)S(=O)(=O)CCO (stereo unspecified) | -136
CN(C)c1ccc(NC(=O)NCc2cccnc2N(C)C)cn1 | -20.9
CCC(CC)N(Cc1cc(=O)n(C)c(=O)n1C)C1CC1 | 15.8
CN(C(=O)NCc1ccsc1)C1CCN(c2ccccc2)C1=O (stereo unspecified) | -5.63
Cc1csc(N(C)C(=O)C2CC(=O)N(CCc3ccccc3)C2)n1 (stereo unspecified) | -99.4
O=C(O)C1(O)CCN(c2ccc3cccc(Cl)c3n2)CC1 | 4.57
COc1ccc(-n2cc3nc(N)[nH]cc-3c2=O)cc1Cl | 17.7
Cc1cc(CN2CCOCS2(=O)=O)ccc1F | -8.02
Cc1cc(C(=O)N(C)C2CCS(=O)(=O)C2)c2ccc(F)cc2n1 (stereo unspecified) | -9.59
COC(=O)c1ccc(OC)c(OC23CCCN(CC2)C3)c1 (stereo unspecified) | -13.9
CC(C)N(C)C(=O)C1=NOC2(CCN(C(=O)c3ccc(Cl)cc3)C2)C1 (stereo unspecified) | -16.7
CC(=O)N1CC[C@@H]2CN(Cc3cccc(Cl)c3)S(=O)(=O)[C@@H]2CC1 | -10.8
Cc1ccc(C2COCCN2C(=O)c2ccc(C#N)cc2)o1 (stereo unspecified) | -5.08
CC(CCc1ccccc1)NC(=O)Nc1cnn(CC(N)=O)c1 (stereo unspecified) | 1.64
CCc1nc(C)c(C(=O)NCCNc2ncccc2C#N)s1 | -8.54
